Data: ChEMBL document CHEMBL4177575 (Bioorg Med Chem, 2017)
Active and inactive are the calls of the source. The calls are words filed in the database; no cut-off is given here.

What was measured:
[1] = system: A549; experiment: Cytotoxicity against human A549 cells assessed as reduction in cell viability incubated for 72 hrs by MTT assay; assay type: functional, cell-based
Method in brief: (§1)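 Cells grown in MEM with 10% FBS; about 4×10^3 cells per well, pre-incubated 24 h at 37 °C in 5% CO2, then exposed to compound for 72 h. Seven concentrations, threefold serial dilution from 100 ug/mL initial. MTT at 5 µg/mL terminal concentration for 4 h; formazan dissolved in DMSO, absorbance read at 492 nm against 630 nm reference. IC50 is the average of two determinations.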

[2] = system: PC-3; experiment: Cytotoxicity against human PC3 cells assessed as reduction in cell viability incubated for 72 hrs by MTT assay; assay type: functional, cell-based; method in brief: as §1
[3] = target: Vascular endothelial growth factor receptor 2 (Homo sapiens, UniProt P35968); experiment: Inhibition of VEGFR2 (unknown origin) incubated for 10 mins using FAM-labeled peptide and ATP by mobility shift assay
Vascular endothelial growth factor receptor 2, sequence (P35968 whole entry): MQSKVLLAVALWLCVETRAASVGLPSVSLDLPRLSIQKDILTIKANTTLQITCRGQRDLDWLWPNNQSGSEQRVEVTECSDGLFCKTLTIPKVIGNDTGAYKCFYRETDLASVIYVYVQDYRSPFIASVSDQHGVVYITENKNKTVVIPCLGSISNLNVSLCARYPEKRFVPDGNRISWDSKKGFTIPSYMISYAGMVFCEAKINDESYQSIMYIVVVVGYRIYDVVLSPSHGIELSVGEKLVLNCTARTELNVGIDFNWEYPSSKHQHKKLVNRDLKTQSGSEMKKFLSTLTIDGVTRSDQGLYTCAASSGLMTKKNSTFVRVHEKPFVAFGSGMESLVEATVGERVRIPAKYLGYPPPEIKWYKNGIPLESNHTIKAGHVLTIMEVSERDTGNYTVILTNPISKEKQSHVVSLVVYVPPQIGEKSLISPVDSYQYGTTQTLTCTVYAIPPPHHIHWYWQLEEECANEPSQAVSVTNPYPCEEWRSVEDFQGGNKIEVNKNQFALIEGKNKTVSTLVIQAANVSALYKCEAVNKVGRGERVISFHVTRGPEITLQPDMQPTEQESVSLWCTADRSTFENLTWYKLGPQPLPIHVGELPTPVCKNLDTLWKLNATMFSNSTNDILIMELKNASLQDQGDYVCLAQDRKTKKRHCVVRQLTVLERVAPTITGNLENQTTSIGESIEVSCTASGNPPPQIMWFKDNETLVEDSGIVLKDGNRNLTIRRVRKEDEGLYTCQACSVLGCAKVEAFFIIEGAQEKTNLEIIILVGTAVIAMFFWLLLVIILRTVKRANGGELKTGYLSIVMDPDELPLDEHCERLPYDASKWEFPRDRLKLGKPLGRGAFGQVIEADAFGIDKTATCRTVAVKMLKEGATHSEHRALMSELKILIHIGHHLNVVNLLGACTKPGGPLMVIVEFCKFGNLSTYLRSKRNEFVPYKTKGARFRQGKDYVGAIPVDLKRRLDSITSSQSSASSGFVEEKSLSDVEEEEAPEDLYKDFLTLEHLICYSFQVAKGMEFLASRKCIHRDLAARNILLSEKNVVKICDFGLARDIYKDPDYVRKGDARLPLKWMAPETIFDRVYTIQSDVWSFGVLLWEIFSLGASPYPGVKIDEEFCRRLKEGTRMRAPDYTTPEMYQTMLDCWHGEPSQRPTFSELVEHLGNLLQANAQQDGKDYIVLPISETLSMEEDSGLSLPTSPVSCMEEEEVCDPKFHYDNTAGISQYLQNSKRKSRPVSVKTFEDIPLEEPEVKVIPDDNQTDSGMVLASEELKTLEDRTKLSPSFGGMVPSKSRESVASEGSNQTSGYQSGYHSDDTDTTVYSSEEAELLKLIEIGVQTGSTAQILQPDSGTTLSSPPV

[4] = target: Serine/threonine-protein kinase B-raf (Homo sapiens, UniProt P15056); experiment: Inhibition of BRAF (unknown origin) incubated for 10 mins using FAM-labeled peptide and ATP by mobility shift assay
Serine/threonine-protein kinase B-raf, sequence (P15056 whole entry): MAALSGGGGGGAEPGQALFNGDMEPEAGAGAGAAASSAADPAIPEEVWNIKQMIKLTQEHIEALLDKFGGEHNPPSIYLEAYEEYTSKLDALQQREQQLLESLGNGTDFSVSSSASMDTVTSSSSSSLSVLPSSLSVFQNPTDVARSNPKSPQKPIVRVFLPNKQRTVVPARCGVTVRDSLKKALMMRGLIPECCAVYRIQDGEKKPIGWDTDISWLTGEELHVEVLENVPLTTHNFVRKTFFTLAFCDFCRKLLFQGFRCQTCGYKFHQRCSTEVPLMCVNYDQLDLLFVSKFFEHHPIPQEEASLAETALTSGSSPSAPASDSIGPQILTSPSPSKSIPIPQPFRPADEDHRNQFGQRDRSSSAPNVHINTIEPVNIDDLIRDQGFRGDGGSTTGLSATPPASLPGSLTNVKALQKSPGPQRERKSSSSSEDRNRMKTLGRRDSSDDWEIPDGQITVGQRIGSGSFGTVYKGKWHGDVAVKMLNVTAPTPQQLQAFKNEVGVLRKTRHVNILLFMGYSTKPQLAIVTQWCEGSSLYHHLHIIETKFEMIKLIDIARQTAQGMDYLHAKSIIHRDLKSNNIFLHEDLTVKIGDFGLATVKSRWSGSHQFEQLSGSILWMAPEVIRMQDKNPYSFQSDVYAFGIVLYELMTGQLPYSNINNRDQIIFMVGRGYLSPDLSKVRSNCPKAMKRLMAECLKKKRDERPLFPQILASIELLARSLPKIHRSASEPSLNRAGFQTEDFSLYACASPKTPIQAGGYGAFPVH

[5] = target: RAF proto-oncogene serine/threonine-protein kinase (Homo sapiens, UniProt P04049); experiment: Inhibition of CRAF (unknown origin) incubated for 10 mins using FAM-labeled peptide and ATP by mobility shift assay
RAF proto-oncogene serine/threonine-protein kinase, sequence (P04049 whole entry): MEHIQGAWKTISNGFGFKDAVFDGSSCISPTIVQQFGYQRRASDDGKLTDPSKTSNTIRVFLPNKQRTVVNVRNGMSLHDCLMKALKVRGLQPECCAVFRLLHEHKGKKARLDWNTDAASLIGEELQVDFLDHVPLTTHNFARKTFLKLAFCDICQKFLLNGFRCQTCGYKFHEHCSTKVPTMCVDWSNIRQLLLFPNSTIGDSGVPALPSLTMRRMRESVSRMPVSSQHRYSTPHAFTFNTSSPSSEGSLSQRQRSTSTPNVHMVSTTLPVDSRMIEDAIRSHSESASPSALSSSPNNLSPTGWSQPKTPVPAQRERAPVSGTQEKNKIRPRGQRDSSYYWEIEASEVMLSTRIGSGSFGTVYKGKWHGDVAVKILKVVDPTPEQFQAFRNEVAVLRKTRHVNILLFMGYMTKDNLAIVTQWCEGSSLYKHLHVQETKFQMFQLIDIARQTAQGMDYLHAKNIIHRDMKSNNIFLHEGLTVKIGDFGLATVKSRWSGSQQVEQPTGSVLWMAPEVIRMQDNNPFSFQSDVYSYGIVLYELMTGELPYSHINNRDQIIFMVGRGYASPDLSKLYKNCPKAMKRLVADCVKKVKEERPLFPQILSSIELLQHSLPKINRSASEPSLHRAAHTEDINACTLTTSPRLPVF
Method in brief: (§2)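 Mobility shift assay in 384-well plates. Compound, diluted from a 500 μM DMSO stock, preincubated with enzyme 10 min at room temperature. FAM-labelled peptide and ATP then added and the reaction run at 28 °C. Stopped with EDTA-containing buffer and read on Caliper. Inhibition = (max−conversion)/(max−min)×100, with DMSO wells as max and enzyme-free wells as min.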

[6] = target: Hepatocyte growth factor receptor (Homo sapiens, UniProt P08581); experiment: Inhibition of c-MET (unknown origin) incubated for 10 mins using FAM-labeled peptide and ATP by mobility shift assay
Method in brief: as §2, with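 “plates. Kinase buffer: 50 mM HEPES pH 7.5, 10 mM MgCl2, 0.0015% Brij-35, 2 mM DTT.” for “plates.”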

[7] = target: Epidermal growth factor receptor (Homo sapiens, UniProt P00533); experiment: Inhibition of EGFR (unknown origin) incubated for 10 mins using FAM-labeled peptide and ATP by mobility shift assay
Epidermal growth factor receptor, sequence (P00533 whole entry): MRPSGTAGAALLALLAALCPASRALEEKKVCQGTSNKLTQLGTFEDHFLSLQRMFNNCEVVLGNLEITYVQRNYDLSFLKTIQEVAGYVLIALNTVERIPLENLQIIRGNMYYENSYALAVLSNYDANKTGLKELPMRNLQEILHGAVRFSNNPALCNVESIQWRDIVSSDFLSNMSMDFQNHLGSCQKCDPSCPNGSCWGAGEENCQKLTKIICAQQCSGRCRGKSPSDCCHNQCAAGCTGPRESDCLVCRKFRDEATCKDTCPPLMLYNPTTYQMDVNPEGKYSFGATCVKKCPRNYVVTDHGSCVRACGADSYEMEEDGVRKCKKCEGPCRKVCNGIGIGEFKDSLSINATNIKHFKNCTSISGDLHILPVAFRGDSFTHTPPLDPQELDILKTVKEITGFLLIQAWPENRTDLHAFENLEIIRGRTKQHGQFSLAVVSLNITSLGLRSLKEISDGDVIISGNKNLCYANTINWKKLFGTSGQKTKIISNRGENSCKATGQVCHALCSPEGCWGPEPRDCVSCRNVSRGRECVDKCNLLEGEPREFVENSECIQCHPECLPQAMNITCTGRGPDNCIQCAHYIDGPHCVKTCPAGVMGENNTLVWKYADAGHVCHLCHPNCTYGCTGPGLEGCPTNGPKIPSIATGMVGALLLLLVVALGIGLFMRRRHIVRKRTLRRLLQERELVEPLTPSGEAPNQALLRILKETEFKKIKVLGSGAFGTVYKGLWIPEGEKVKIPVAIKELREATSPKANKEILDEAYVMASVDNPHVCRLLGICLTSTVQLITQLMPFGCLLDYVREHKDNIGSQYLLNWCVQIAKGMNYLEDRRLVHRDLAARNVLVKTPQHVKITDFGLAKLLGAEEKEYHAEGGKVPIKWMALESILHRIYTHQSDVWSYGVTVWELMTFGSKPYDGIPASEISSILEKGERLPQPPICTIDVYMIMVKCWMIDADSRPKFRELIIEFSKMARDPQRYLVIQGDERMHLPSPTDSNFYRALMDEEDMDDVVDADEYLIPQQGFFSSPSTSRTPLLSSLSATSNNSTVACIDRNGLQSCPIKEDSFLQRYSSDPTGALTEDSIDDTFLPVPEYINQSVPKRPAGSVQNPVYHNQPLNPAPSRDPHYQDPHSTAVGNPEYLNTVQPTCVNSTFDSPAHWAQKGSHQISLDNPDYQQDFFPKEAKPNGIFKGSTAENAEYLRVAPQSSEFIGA

[8] = target: T1, Receptor-type tyrosine-protein kinase FLT3 (Homo sapiens, UniProt P36888); experiment: Inhibition of FLT3 (unknown origin) incubated for 10 mins using FAM-labeled peptide and ATP by mobility shift assay
T1 sequence (P36888 whole entry): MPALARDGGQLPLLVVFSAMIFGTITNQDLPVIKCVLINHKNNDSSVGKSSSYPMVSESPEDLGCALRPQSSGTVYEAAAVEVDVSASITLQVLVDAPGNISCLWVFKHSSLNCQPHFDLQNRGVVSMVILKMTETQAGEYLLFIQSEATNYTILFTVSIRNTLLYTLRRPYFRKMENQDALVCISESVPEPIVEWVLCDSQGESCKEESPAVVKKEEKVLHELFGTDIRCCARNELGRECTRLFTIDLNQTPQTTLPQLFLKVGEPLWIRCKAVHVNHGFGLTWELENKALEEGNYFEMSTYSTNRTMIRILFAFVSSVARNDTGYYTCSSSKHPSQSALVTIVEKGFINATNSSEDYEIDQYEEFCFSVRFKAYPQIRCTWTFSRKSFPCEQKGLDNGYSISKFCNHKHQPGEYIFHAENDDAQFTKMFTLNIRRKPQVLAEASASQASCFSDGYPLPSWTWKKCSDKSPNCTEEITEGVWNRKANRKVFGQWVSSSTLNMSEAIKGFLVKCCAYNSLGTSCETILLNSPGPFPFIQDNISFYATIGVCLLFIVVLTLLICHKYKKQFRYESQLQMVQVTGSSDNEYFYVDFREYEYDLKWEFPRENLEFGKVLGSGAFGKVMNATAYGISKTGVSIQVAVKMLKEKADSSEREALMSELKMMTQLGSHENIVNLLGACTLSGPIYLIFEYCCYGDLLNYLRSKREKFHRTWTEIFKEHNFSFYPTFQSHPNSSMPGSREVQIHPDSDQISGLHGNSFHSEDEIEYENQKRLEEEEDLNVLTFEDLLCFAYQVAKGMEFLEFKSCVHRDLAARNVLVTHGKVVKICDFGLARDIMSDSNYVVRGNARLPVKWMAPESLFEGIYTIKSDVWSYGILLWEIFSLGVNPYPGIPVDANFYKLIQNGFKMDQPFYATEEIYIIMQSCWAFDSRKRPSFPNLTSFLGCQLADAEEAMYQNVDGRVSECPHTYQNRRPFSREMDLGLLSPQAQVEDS
Method in brief: as §2, with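 “plates. Kinase buffer: 50 mM HEPES pH 7.5, 10 mM MgCl2, 0.0015% Brij-35, 2 mM DTT.” for “plates.”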

[9] = system: A549; experiment: Induction of morphological changes in human A549 cells assessed as induction of apoptotic bodies at 1.85 uM incubated for 12 hrs by acridine orange dye based inverted microscopy and fluorescence microscopy; assay type: functional, cell-based
Method in brief: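 Untreated control included. A549 cells exposed 12 h at 1.85 μM, then single-stained with acridine orange. Nuclei and morphology examined by inverted and fluorescence microscopy.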

[10] = system: A549; experiment: Induction of apoptosis in human A549 cells assessed as viable cell level at 3 uM incubated for 48 hrs by Annexin VFITC and propidium iodide staining based flow cytometry (reference value: 93.27%); assay type: functional
Method in brief: (§3)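 A549 cells seeded in RPMI 1640 and treated 48 h at 3, 6 or 12 µM. Cells then stained with Annexin V-FITC plus propidium iodide, 30 min at 4 °C in the dark, and analysed on a FACS Calibur flow cytometer.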

[11] = system: A549; experiment: Induction of apoptosis in human A549 cells assessed as early apoptotic cell level at 3 uM incubated for 48 hrs by Annexin VFITC and propidium iodide staining based flow cytometry (reference value: 0.64%); assay type: functional; method in brief: as §3
[12] = system: A549; experiment: Induction of apoptosis in human A549 cells assessed as necrotic cell level at 3 uM incubated for 48 hrs by Annexin VFITC and propidium iodide staining based flow cytometry (reference value: 2.69%); assay type: functional; method in brief: as §3
[13] = system: A549; experiment: Induction of apoptosis in human A549 cells assessed as early apoptotic cell level at 6 uM incubated for 48 hrs by Annexin VFITC and propidium iodide staining based flow cytometry (reference value: 0.64%); assay type: functional; method in brief: as §3
[14] = system: A549; experiment: Induction of apoptosis in human A549 cells assessed as necrotic cell level at 6 uM incubated for 48 hrs by Annexin VFITC and propidium iodide staining based flow cytometry (reference value: 2.69%); assay type: functional; method in brief: as §3
[15] = system: A549; experiment: Induction of apoptosis in human A549 cells assessed as early apoptotic cell level at 12 uM incubated for 48 hrs by Annexin VFITC and propidium iodide staining based flow cytometry (reference value: 0.64%); assay type: functional; method in brief: as §3
[16] = system: A549; experiment: Induction of apoptosis in human A549 cells assessed as late apoptotic cell level at 12 uM incubated for 48 hrs by Annexin VFITC and propidium iodide staining based flow cytometry (reference value: 3.4%); assay type: functional; method in brief: as §3
[17] = system: A549; experiment: Induction of apoptosis in human A549 cells assessed as necrotic cell level at 12 uM incubated for 48 hrs by Annexin VFITC and propidium iodide staining based flow cytometry (reference value: 2.69%); assay type: functional; method in brief: as §3

Compound: CNC(=O)c1cc(Oc2ccc(C3=NNC(c4cccc(Br)c4)C3)cc2)ccn1 (centres undefined)
- Activity [1]: Dose-dependent effect
- IC50 ([1]; A549, 72 h): 2.84 µM
- Activity [2]: Dose-dependent effect
- IC50 ([2]; PC-3, 72 h): 3.54 µM
- IC50 [3]: 0.56 µM
- IC50 [4]: 3.4 µM
- IC50 [5]: 7.9 µM
- IC50 [6]: 0.54 µM
- IC50 [7]: > 10 µM
- IC50 [8]: 5.2 µM
- Activity [9]: Active
- Activity [10]: 88.8%
- Activity [11]: 2.2%
- Activity [12]: 4.49%
- Activity [13]: 7.72%
- Activity [14]: 1.24%
- Activity [15]: 11.95%
- Activity [16]: 10.05%
- Activity [17]: 2.45%
